ChEMBL document CHEMBL2321834 (J Med Chem, 2013)

Columns and labels:
[1] = target: Estrogen receptor beta (Homo sapiens) (UniProt Q92731); test: Displacement of [3H]E2 from human recombinant ERbeta after 1 hr by scintillation counting analysis relative to E2
How it was run: (§1)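 Competitive binding assay against ERα and ERβ, with E2 as internal reference.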

[2] = target: T1, Estrogen receptor (Homo sapiens) (UniProt P03372); test: Displacement of [3H]E2 from human recombinant ERalpha after 1 hr by scintillation counting analysis relative to E2; how it was run: as §1
T1 sequence (whole entry): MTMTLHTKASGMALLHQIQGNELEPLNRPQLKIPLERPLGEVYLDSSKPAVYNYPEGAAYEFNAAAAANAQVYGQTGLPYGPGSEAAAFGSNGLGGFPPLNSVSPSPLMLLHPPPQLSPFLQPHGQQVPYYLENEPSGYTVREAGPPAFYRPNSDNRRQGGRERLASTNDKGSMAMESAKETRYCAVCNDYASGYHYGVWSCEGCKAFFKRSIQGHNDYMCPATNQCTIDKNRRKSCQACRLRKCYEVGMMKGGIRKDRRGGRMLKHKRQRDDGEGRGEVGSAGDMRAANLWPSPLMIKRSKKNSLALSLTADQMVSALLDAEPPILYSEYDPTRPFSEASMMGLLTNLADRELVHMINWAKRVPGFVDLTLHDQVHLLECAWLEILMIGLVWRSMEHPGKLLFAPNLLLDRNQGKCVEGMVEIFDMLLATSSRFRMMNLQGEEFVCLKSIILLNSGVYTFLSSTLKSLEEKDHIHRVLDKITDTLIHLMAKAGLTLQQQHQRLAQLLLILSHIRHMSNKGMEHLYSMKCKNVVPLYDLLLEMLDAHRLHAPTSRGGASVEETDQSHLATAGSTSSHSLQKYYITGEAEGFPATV

[3] = target: T2, 17-beta-hydroxysteroid dehydrogenase type 2 (Homo sapiens) (UniProt P37059); settings: Placenta, Microsomal, at 1 µM
T2 sequence (whole entry): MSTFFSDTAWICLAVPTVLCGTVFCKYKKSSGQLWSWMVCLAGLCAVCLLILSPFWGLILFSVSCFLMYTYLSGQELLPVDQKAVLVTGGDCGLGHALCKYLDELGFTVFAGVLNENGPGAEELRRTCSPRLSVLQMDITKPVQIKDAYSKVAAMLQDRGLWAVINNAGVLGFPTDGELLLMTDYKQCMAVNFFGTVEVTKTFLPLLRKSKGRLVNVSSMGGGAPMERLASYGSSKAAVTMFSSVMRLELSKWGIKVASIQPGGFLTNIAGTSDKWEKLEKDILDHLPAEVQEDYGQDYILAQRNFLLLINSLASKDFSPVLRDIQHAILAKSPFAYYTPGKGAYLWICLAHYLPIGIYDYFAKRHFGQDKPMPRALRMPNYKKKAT

[4] = target: T3, Estradiol 17-beta-dehydrogenase 2 (Mus musculus) (UniProt P51658); test: Inhibition of 17beta-HSD2 in mouse liver microsomal fraction assessed as inhibition of [3H]E2 conversion to E1 at 1 uM by scintillation counting analysis; type: microsomes
T3 sequence (whole entry): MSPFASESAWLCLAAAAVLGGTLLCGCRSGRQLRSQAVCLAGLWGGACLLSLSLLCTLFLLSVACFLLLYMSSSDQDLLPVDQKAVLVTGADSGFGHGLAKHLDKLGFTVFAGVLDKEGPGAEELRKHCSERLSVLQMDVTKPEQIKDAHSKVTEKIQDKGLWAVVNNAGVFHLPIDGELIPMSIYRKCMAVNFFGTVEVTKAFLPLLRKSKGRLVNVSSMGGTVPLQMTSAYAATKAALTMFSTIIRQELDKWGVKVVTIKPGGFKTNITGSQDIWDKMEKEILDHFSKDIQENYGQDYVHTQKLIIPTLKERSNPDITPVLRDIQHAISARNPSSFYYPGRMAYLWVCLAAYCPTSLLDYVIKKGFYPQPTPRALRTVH
How it was run: (§2)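 Cell-free assay measuring percent inhibition of the E2-to-E1 transformation. Enzyme source was the microsomal fraction of rat or mouse liver, or of Callithrix jacchus placenta for the marmoset.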

[5] = target: T4, 17-beta-hydroxysteroid dehydrogenase type 2 (Homo sapiens, UniProt P37059); test: Inhibition of 17beta-HSD2 in human MDA-MB-231 cells using [3H]E2 as substrate after 6 hrs by HPLC analysis; type: cell-based
T4 sequence (P37059 whole entry): T2 sequence (whole entry)

Callithrix jacchus = species on record: Callithrix jacchus; test: Inhibition of 17beta-HSD2 in common marmoset placental microsomal fraction assessed as inhibition of [3H]E2 conversion to E1 at 1 uM by scintillation counting analysis; type: microsomes; settings: Placenta; how it was run: as §2
[6] = target: 11-beta-hydroxysteroid dehydrogenase 1 (Homo sapiens, UniProt P28845); test: Inhibition of human recombinant 11beta-HSD1 expressed in HEK293 cell using [1,2-3H]Cortisone as substrate after 10 mins by scintillation counting analysis; type: cell-based
Sequence of 11-beta-hydroxysteroid dehydrogenase 1 (P28845 whole entry): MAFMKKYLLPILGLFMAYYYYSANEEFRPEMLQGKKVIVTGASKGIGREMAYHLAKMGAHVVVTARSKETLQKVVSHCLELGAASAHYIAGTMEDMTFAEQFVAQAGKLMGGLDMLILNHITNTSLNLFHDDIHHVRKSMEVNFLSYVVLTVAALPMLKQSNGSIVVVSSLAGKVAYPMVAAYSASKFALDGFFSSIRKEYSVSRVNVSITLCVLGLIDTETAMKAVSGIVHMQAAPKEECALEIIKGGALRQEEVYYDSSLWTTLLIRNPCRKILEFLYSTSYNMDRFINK

Homo sapiens = species on record: Homo sapiens; test: Selectivity ratio of IC50 for 17beta-HSD1 in human placental microsomal fraction to IC50 for 17beta-HSD2 in human placental microsomal fraction; type: microsomes; settings: Microsome

Sequence of Estrogen receptor beta (Homo sapiens) (Q92731 whole entry): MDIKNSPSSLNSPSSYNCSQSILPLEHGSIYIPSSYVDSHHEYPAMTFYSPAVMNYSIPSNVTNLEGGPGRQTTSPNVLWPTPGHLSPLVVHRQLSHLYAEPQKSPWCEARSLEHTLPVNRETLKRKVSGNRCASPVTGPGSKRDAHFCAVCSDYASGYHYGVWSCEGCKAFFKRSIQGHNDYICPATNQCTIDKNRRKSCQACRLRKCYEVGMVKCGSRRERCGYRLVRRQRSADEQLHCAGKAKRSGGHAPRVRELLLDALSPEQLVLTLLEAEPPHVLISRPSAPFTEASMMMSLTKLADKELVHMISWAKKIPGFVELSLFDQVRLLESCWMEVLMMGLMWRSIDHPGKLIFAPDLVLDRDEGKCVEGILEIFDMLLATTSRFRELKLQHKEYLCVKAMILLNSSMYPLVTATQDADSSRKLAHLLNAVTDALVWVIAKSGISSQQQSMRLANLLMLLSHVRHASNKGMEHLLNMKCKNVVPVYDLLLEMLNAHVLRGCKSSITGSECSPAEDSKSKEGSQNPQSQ

IC50 [6]	Ratio IC50 (Homo sapiens)	SMILES	RBA [1]	RBA [2]	inhibition [3]	inhibition [4]	IC50 [5]	inhibition (Callithrix jacchus)
		COc1cccc(N(C)C(=O)c2ccc(-c3cccc(OC)c3F)s2)c1	< 0.1%	< 0.1%	93%	26%	105 nM	45%
1000 nM	73	COc1cccc(-c2ccc(C(=O)N(C)Cc3cccc(O)c3)s2)c1F			89%	65%		47%
